Data from PubChem BioAssay AID624038 (The Scripps Research Institute Molecular Screening Center, 2012).
About 1,100 (0.31%) of roughly 360,000 compounds were called active. The sample as a whole holds a higher share of actives than the screen did. Unmarked numbers belong to inactive results.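 How the source made its calls: active means activation above the run cutoff, the mean activation of all test compounds plus 3 SD (cut at about 18% in these data); inactive means the rest.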

Biological target: Muscarinic acetylcholine receptor M5 (Homo sapiens) (UniProt P08912)
Sequence (P08912 whole entry, looked up): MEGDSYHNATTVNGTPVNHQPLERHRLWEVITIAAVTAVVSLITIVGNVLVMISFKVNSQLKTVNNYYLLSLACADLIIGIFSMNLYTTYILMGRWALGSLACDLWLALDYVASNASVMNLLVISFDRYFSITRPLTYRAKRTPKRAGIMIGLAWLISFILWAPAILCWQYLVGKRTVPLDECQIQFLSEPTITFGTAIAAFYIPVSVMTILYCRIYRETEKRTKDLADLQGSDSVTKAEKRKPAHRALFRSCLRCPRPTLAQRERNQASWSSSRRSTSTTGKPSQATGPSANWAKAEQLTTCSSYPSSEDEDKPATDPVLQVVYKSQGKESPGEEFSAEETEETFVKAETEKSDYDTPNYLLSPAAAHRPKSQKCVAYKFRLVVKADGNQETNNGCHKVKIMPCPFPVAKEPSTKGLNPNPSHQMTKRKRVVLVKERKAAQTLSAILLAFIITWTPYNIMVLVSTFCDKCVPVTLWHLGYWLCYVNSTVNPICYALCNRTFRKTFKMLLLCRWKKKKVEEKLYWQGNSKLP
Test: human M5 muscarinic receptor positive allosteric modulators, primary screen, CHO-K1 cells, Fluo-8 calcium fluorescence (AID 624038)
Details: CHO-K1 hM5, Fluo-8 calcium, ACh EC20 PAM; at 3 µM; active compounds read high; 0% = ACh EC20, 100% = ACh EC100
Procedure, shortened: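 System: CHO-K1 hM5 cells. Reagent: acetylcholine, EC20 level. Compound dosing: single dose, 3 µM nominal final test concentration. Timing: Post-acetylcholine fluorescence recording 140 s. Detection: Fluo-8 calcium fluorescence. Read-out: % activation, ACh-normalized. Benchmarks: ACh EC20 and EC100 wells. Repeats: singlicate, one well per test compound.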

| SMILES | activation |
| --- | --- |
| CC=C(C)C(=O)OC1CCN2CC=C(COC(=O)C(O)(C(C)OC)C(C)(C)O)C12 (stereo not given) | 19.2% (active) |
| COC(=O)CN(CCCl)P1(=O)OCCCN1CCCl (stereo not given) | -10.4% |
| COc1ccc(-n2c(-c3ccccc3)nc3ccccc3c2=O)cc1 | 14.8% |
| O=[N+]([O-])c1cnc2ccc3ccccc3c2c1 | 3.69% |
| CCOP(=S)(OCC)SCOC(=O)NCC(=O)OC | 0.05% |
